Reference: ChEMBL document CHEMBL1123612, “Studies on histamine H2 receptor antagonists. 2. Synthesis and pharmacological activities of N-sulfamoyl and N-sulfonyl amidine derivatives” (1987)

Columns and labels:
[1] = target: Histamine H2 receptor (Cavia porcellus) (UniProt P47747); assay: Histamine H2 receptor antagonist activity (chronotropic response to histamine) in guinea pig right atrium; type: functional, tissue-based; conditions: Cardiac atrium
Method in brief: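 Spontaneously beating atrium; rate recorded via force-displacement transducer. Test compound added 10 min before histamine (5 × 10⁻⁶ M), three to four concentrations per compound. Percent inhibition of the histamine-induced rate increase plotted against log concentration; 50% inhibitory dose read from the dose-response curve (means ± SE).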

[2] = test system: Canis familiaris; assay: (§1) Reduction in gastric acid secretion under histamine[160 ug/(kg h)] stimulation in anesthetized dogs after intravenous administration; type: functional; conditions: Canis lupus familiaris, Stomach
Method in brief: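 Fasted (24 h) mongrel dogs, 8-10 kg, anesthetized with iv pentobarbital (30 mg/kg). Gastric juice acidity titrated with 0.05 N NaOH. Percent inhibition per dose taken from predrug acid output versus minimum output, usually reached within 45 min of dosing. ED50 read from semilog plot of inhibition against dose; two to four dogs per compound.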

[3] = test system: Canis familiaris; assay: as §1; conditions: Canis lupus familiaris, Stomach

Sequence of Histamine H2 receptor (Cavia porcellus) (P47747 whole entry): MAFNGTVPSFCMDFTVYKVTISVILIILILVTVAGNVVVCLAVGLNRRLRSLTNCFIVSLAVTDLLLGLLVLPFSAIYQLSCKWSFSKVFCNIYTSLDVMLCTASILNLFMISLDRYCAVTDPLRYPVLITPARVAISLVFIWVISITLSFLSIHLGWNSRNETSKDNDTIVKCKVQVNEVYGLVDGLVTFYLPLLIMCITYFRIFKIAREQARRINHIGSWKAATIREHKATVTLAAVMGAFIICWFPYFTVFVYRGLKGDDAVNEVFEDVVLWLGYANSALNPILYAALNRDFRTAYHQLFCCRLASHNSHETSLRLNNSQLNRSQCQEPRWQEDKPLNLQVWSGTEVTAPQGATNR

Structure (SMILES)	ED50 [1]	ED50 [2]	ED50 [3]
N=C(N)Nc1nc(CCCCC(=N)NS(=O)(=O)NC2CCCCC2)cs1	1.3 µM	–	–
N=C(N)Nc1nc(CSCCC(=N)NS(=O)(=O)c2ccccc2)cs1	0.7 µM	0.0568 mg/kg	–
N=C(N)Nc1nc(CCCCC(=N)NS(=O)(=O)c2ccc(N)cc2)cs1	0.35 µM	0.0101 mg/kg	–
C/N=C(\N)Nc1nc(CSCCC(=N)NS(N)(=O)=O)cs1	0.48 µM	0.0518 mg/kg	–
CN/C(=N\CCSCc1nc[nH]c1C)NC#N [CIMETIDINE]	2.7 µM	–	0.33 mg/kg
CN(C)Nc1nc(CSCCC(=N)NS(N)(=O)=O)cs1	> 100 µM	–	–
CN(C)Cc1ccc(CSCCC(=N)NS(N)(=O)=O)o1	17 µM	–	–
N=C(CCSCc1ccccn1)NS(N)(=O)=O	> 100 µM	–	–
NC(N)=Nc1nc(CSCC/C(N)=N/S(N)(=O)=O)cs1 [FAMOTIDINE]	0.27 µM	0.0087 mg/kg	–
CCCNS(=O)(=O)NC(=N)CCCCc1csc(N=C(N)N)n1	0.56 µM	0.0266 mg/kg	–
Cc1[nH]cnc1CSCCC(=N)NS(N)(=O)=O	> 100 µM	–	–
N=C(CCCOc1cccc(CN2CCCCC2)c1)NS(N)(=O)=O	1.4 µM	–	–
N=C(N)Nc1nc(CCCCC(=N)NS(N)(=O)=O)cs1	0.23 µM	0.0089 mg/kg	–
N=C(N)Nc1nc(C[S+]([O-])CCC(=N)NS(N)(=O)=O)cs1 (configuration not stated)	73 µM	–	–
N=C(N)Nc1nc(CSCCC(=N)NS(=O)(=O)c2ccc(N)cc2)cs1	0.45 µM	0.03 mg/kg	–
N=C(N)Nc1nc(CSCCC(=N)NNS(=O)(=O)c2ccccc2)cs1	8.3 µM	–	–
CN(C)S(=O)(=O)NC(=N)CCSCc1csc(N=C(N)N)n1.O=C(O)/C=C\C(=O)O	1.4 µM	0.277 mg/kg	–
CNS(=O)(=O)NC(=N)CCSCc1csc(N=C(N)N)n1	0.86 µM	0.0366 mg/kg	–
N=C(N)Nc1nc(CCCCC(=N)NNS(=O)(=O)c2ccccc2)cs1	23 µM	–	–
N=C(N)Nc1nc(CCCCC(=N)NS(=O)(=O)c2ccccc2)cs1	0.58 µM	0.0194 mg/kg	–
N=C(N)Nc1nc(CSCCC(=N)NS(N)(=O)=O)no1	> 100 µM	–	–
N=C(N)Nc1nc(CSCCC(=N)NS(=O)(=O)NCc2ccccc2)cs1	1.1 µM	0.0396 mg/kg	–
CCS(=O)(=O)NC(=N)CCCCc1csc(N=C(N)N)n1	0.6 µM	0.0244 mg/kg	–
CS(=O)(=O)NC(=N)CCSCc1csc(N=C(N)N)n1	0.51 µM	–	–
